From EPA's CvTdb concentration-time database

How the values were obtained:
Rat [1] = assay: concentration in plasma after dosing; details: 2 h; dosed: Tetralin; 2 mg/kg; iv; Male; F344
Rat [2] = assay: concentration in plasma after dosing; details: dosed: Tetralin, 20 mg/kg, iv, Female, Harlan Sprague Dawley
Rat [3] = assay: concentration in plasma after dosing; details: dosed: Tetralin, 2 mg/kg, iv, Male, Harlan Sprague Dawley
Rat [4] = assay: concentration in plasma after dosing; details: dosed: Tetralin, 2 mg/kg, iv, Male, F344
Rat [5] = assay: concentration in plasma after dosing; details: 2 h; dosed: Tetralin; 20 mg/kg; iv; Female; Harlan Sprague Dawley
Rat [6] = assay: concentration in plasma after dosing; details: 2 h; dosed: Tetralin; 2 mg/kg; iv; Male; Harlan Sprague Dawley
Rat [7] = assay: concentration in plasma after dosing; details: dosed: Tetralin, 20 mg/kg, iv, Female, Harlan Sprague Dawley; remark: listed apart in the source
Rat [8] = assay: concentration in plasma after dosing; details: dosed: Tetralin, 2 mg/kg, iv, Male, F344; remark: listed apart in the source
Rat [9] = assay: concentration in plasma after dosing; details: dosed: Tetralin, 2 mg/kg, iv, Male, Harlan Sprague Dawley; remark: listed apart in the source
Rat [10] = assay: concentration in plasma after dosing; details: dosed: Tetralin, 2 mg/kg, iv, Male, F344; remark: listed apart in the source
Rat [11] = assay: concentration in plasma after dosing; details: dosed: Tetralin, 20 mg/kg, iv, Female, Harlan Sprague Dawley; remark: listed apart in the source
Rat [12] = assay: concentration in plasma after dosing; details: dosed: Isoeugenol, 17 mg/kg, oral, Female, F344/N
Rat [13] = assay: concentration in plasma after dosing; details: dosed: Isoeugenol, 17 mg/kg, oral, Female, F344/N; remark: listed apart in the source
Rat [14] = assay: concentration in plasma after dosing; details: dosed: Isoeugenol, 70 mg/kg, oral, Male, F344/N
Rat [15] = assay: concentration in plasma after dosing; details: dosed: Isoeugenol, 17 mg/kg, oral, Female, F344/N; remark: listed apart in the source
Rat [16] = assay: concentration in plasma after dosing; details: 20 min; dosed: Isoeugenol; 17 mg/kg; oral; Male; F344/N
Rat [17] = assay: concentration in plasma after dosing; details: dosed: Isoeugenol, 17 mg/kg, oral, Male, F344/N
Rat [18] = assay: concentration in plasma after dosing; details: dosed: Isoeugenol, 17 mg/kg, oral, Female, F344/N; remark: listed apart in the source
Rat [19] = assay: concentration in plasma after dosing; details: dosed: Isoeugenol, 17 mg/kg, oral, Female, F344/N; remark: listed apart in the source
Rat [20] = assay: concentration in plasma after dosing; details: dosed: Isoeugenol, 17 mg/kg, oral, Male, F344/N; remark: listed apart in the source
Rat [21] = assay: concentration in plasma after dosing; details: dosed: Isoeugenol, 17 mg/kg, oral, Male, F344/N; remark: listed apart in the source
Rat [22] = assay: concentration in plasma after dosing; details: dosed: Isoeugenol, 70 mg/kg, oral, Male, F344/N; remark: listed apart in the source
Rat [23] = assay: concentration in plasma after dosing; details: dosed: Isoeugenol, 17 mg/kg, oral, Female, F344/N; remark: listed apart in the source
Rat [24] = assay: concentration in plasma after dosing; details: dosed: Isoeugenol, 70 mg/kg, oral, Male, F344/N; remark: listed apart in the source
Rat [25] = assay: concentration in plasma after dosing; details: dosed: Isoeugenol, 70 mg/kg, oral, Male, F344/N; remark: listed apart in the source
Rat [26] = assay: concentration in plasma after dosing; details: dosed: Isoeugenol, 70 mg/kg, oral, Male, F344/N; remark: listed apart in the source
Rat [27] = assay: concentration in plasma after dosing; details: 5 min; dosed: Isoeugenol; 17 mg/kg; oral; Male; F344/N
Rat [28] = assay: concentration in plasma after dosing; details: dosed: Isoeugenol, 17 mg/kg, oral, Male, F344/N; remark: listed apart in the source
rat [29] = assay: concentration in blood after dosing; details: dosed: styrene, 3000 ppm, dermal, duration: 4 hr, male, F344
rat [30] = assay: concentration in blood after dosing; details: dosed: styrene, 3000 ppm, dermal, duration: 4 hr, male, F344; remark: listed apart in the source
human = assay: concentration in blood after dosing; negative times count back from the end of exposure; details: dosed: methylethylketone, 400 ppm, inhalation, duration: 4 hr, male
Summary of the method: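 Sampling and analytical methods are those of each source and frequently went unreported. The concentration-versus-time and amount-versus-time points were compiled from published in vivo toxicokinetic studies and two structured collections. Most were digitised from plot screenshots with WebPlotDigitizer, with others copied from tables, in the reported units.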

c1ccc2c(c1)CCCC2 [Tetralin]
Details	concentration in plasma [µg/g]
Rat [1]	0.0271
Rat [5]	0.628
Rat [6]	0.0164

Details	concentration in plasma [µg/g]
Rat [2], 4 h	0.216
Rat [2], 5 min	22.1
Rat [3], 4 h	0.0072
Rat [3], 307 s	1.62
Rat [4], 0.75 h	0.134
Rat [4], 12 h	0.00182
Rat [7], 0.25 h	11.4
Rat [7], 6 h	0.104
Rat [8], 0.2517 h	0.63
Rat [8], 6 h	0.00762
Rat [9], 0.75 h	0.0729
Rat [9], 12 h	0.00211
Rat [10], 0.75 h	0.105
Rat [10], 12 h	0.00167
Rat [11], 4 h	0.204
Rat [11], 5 min	20.3

C/C=C/c1ccc(O)c(OC)c1 [Isoeugenol]
Details	concentration in plasma [ng/mL]
Rat [12], 5 h	28.3
Rat [12], 10 min	430
Rat [13], 0.5 h	162
Rat [13], 4 h	33.5
Rat [14], 2 min	74.6
Rat [14], 6 h	84.5
Rat [15], 8 h	31.8
Rat [15], 20 min	311
Rat [17], 0.75 h	32.4
Rat [17], 2 h	77.9
Rat [18], 1 h	22.7
Rat [18], 3 h	29.5
Rat [19], 2 h	23.2
Rat [19], 2 min	69.1
Rat [20], 1.5 h	34.3
Rat [20], 2 min	38.3
Rat [21], 3 h	17.2
Rat [21], 10 min	220
Rat [22], 6 h	240
Rat [22], 20 min	1840
Rat [23], 5 min	375
Rat [23], 6 h	160
Rat [24], 2 h	68.4
Rat [24], 2 min	711
Rat [25], 5 h	66.8
Rat [25], 10 min	353
Rat [26], 1.5 h	97
Rat [26], 10 min	850
Rat [28], 0.75 h	57
Rat [28], 8 h	19.5

Details	concentration in plasma [ng/mL]
Rat [16]	105
Rat [27]	238

C=Cc1ccccc1 [styrene]
concentration in blood [ng/mL]
Details	0.5 h	1 h	2 h	3 h	4 h
rat [29]	2860	8010	4910	11300	10200
rat [30]	1870	2430	5540	6070	7900

CCC(C)=O [methylethylketone]
human
Details	concentration in blood [µM]
0.1276 h	272
0.2874 h	258
0.4715 h	227
0.9608 h	208
1.479 h	139
1.973 h	122
2.966 h	102
4.323 h	54.9
4.977 h	22.4
5.98 h	16.2
6.983 h	7.11

human, during exposure
Details	concentration in blood [µM]
-64 s	309
-3.826 h	72.5
-3.661 h	84.6
-3.486 h	115
-2.992 h	143
-2.503 h	181
-1.994 h	218
-1.011 h	276
